Reference: ChEMBL document CHEMBL3232922, “Discovery and SAR of 6-alkyl-2,4-diaminopyrimidines as histamine H₄ receptor antagonists” (J Med Chem, 2014)
The source made the active and inactive calls. The rule behind the calls is not given here.

Legend:
[1] = Half life in rat at 10 mg/kg, po; format: ADME, organism-based; parameters: dose 10 mg/kg, route oral; settings: in vivo
[2] = AUC in Balb/c mouse at 2 mg/kg, iv; format: ADME, organism-based; parameters: dose 2 mg/kg, route intravenous; settings: plasma
[3] = Initial plasma concentration in beagle dog at 2 mg/kg, iv; format: ADME, organism-based, Canis lupus familiaris; parameters: dose 2 mg/kg, route intravenous
[4] = Half life in mouse brain at 5 mg/kg, po administered as single dose by LC-MS/MS analysis; format: ADME, organism-based; parameters: dose 5 mg/kg, route oral
Method in brief: (§1)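 Mice received one oral dose of 5 mg/kg. Brain, liver and kidneys were surgically removed from three mice per time point for up to 96 h after dosing. Tissue drug levels were measured by LC–MS/MS with a lower limit of quantitation of 1 ng/g. Tmax and t1/2 are reported as means.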

[5] = Half life in dog liver microsomes; format: ADME, Canis lupus familiaris
[6] = AUC in Balb/c mouse at 20 mg/kg, po; format: ADME, organism-based; parameters: dose 20 mg/kg, route oral; settings: plasma
[7] = target: T1, Histamine H4 receptor (Homo sapiens, UniProt Q9H3N8); assay: Agonist activity at human H4 receptor
[8] = Tmax in mouse liver at 5 mg/kg, po administered as single dose by LC-MS/MS analysis; format: ADME, organism-based; parameters: dose 5 mg/kg, route oral; method in brief: as §1
[9] = Clearance in Balb/c mouse at 2 mg/kg, iv; format: ADME, organism-based; parameters: dose 2 mg/kg, route intravenous; settings: in vivo
[10] = AUC in Sprague-Dawley rat at 10 mg/kg, po; format: ADME, organism-based; parameters: dose 10 mg/kg, route oral; settings: plasma
[11] = test system: Mus musculus; assay: Antiinflammatory activity in po dosed Balb/c mouse assessed as inhibition of LPS-induced TNF-alpha release at plasma concentration of 5.7 nM administered 30 mins prior to LPS challenge measured after 2 hrs by ELISA; format: functional, organism-based
[12] = Half life in human microsomes; format: ADME, Microsome
[13] = target: T1, Histamine H4 receptor; assay: Displacement of [3H]histamine from human recombinant histamine H4 receptor expressed in SK-N-MC cells after 45 mins by competition binding analysis; format: cell-based
[14] = target: T1, Histamine H4 receptor; assay: Antagonist activity at human histamine H4 receptor expressed in SK-N-MC cells assessed as reduction of histamine-induced inhibition of cAMP-mediated beta-galactosidase reporter gene activity treated 10 mins prior to histamine challenge by microplate reader analysis; format: functional, cell-based; settings: read-out: pA2 (converted)
[15] = Clearance in Sprague-Dawley rat at 2 mg/kg, iv; format: ADME, organism-based; parameters: dose 2 mg/kg, route intravenous; settings: Sprague-Dawley, in vivo
[16] = Half life in rat microsomes; format: ADME, Microsome
[17] = target: Histamine H3 receptor (Homo sapiens, UniProt Q9Y5N1); assay: Displacement of [3H]N-alpha-methylhistamine from human recombinant histamine H3 receptor expressed in SK-N-MC cells after 45 mins by competition binding analysis; format: cell-based
Chain of Histamine H3 receptor (Q9Y5N1 whole entry): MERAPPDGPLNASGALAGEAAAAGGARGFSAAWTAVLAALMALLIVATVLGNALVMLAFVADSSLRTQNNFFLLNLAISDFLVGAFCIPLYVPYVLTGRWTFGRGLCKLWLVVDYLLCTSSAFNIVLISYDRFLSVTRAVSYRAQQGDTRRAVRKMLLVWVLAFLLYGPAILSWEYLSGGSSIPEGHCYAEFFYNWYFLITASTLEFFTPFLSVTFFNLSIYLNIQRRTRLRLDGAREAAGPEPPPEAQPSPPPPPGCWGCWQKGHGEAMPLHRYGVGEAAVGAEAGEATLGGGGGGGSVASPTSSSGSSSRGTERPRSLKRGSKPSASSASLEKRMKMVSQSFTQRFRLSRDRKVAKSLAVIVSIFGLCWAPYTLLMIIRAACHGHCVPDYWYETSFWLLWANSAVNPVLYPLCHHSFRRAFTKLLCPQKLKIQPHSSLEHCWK

[18] = test system: Mus musculus; assay: Antiinflammatory activity against po dosed collagen-induced arthritis mouse model assessed as inhibition of clinical score; format: functional, organism-based
Method in brief: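 Mouse collagen-induced arthritis model. Compound was given orally in 20% hydroxypropyl-β-cyclodextran, with eight mice per group.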

[19] = Initial plasma concentration in Sprague-Dawley rat at 2 mg/kg, iv; format: ADME, organism-based; parameters: dose 2 mg/kg, route intravenous
[20] = AUC in Sprague-Dawley rat at 2 mg/kg, iv; format: ADME, organism-based; parameters: dose 2 mg/kg, route intravenous; settings: plasma
[21] = Half life in Balb/c mouse at 5 mg/kg, po; format: ADME, organism-based; parameters: dose 5 mg/kg, route oral; settings: in vivo
[22] = Half life in beagle dog at 10 mg/kg, po; format: ADME, organism-based, Canis lupus familiaris; parameters: dose 10 mg/kg, route oral; settings: in vivo
[23] = Oral bioavailability in Sprague-Dawley rat at 200 mg/kg; format: ADME, organism-based; settings: in vivo
[24] = Antagonist activity at monkey histamine H4 receptor; parameters: species or system Macaca mulatta
[25] = Fraction unbound in human plasma; format: ADME, cell-free
[26] = Half life in Balb/c mouse at 2 mg/kg, iv; format: ADME, organism-based; parameters: dose 2 mg/kg, route intravenous; settings: in vivo
[27] = Half life in human liver microsomes; format: ADME
[28] = Cmax in Sprague-Dawley rat at 50 mg/kg, po; format: ADME, organism-based; parameters: dose 50 mg/kg, route oral; settings: in vivo
[29] = Oral bioavailability in Sprague-Dawley rat at 10 mg/kg; format: ADME, organism-based; settings: in vivo
[30] = Half life in mouse liver at 5 mg/kg, po administered as single dose by LC-MS/MS analysis; format: ADME, organism-based; parameters: dose 5 mg/kg, route oral; method in brief: as §1
[31] = target: Voltage-gated inwardly rectifying potassium channel KCNH2 (Homo sapiens, UniProt Q12809); assay: Inhibition of human ERG channel transfected in HEK293 cells assessed as K+ current at up to 10 uM by patch clamp assay; format: cell-based
Chain of Voltage-gated inwardly rectifying potassium channel KCNH2 (Q12809 whole entry): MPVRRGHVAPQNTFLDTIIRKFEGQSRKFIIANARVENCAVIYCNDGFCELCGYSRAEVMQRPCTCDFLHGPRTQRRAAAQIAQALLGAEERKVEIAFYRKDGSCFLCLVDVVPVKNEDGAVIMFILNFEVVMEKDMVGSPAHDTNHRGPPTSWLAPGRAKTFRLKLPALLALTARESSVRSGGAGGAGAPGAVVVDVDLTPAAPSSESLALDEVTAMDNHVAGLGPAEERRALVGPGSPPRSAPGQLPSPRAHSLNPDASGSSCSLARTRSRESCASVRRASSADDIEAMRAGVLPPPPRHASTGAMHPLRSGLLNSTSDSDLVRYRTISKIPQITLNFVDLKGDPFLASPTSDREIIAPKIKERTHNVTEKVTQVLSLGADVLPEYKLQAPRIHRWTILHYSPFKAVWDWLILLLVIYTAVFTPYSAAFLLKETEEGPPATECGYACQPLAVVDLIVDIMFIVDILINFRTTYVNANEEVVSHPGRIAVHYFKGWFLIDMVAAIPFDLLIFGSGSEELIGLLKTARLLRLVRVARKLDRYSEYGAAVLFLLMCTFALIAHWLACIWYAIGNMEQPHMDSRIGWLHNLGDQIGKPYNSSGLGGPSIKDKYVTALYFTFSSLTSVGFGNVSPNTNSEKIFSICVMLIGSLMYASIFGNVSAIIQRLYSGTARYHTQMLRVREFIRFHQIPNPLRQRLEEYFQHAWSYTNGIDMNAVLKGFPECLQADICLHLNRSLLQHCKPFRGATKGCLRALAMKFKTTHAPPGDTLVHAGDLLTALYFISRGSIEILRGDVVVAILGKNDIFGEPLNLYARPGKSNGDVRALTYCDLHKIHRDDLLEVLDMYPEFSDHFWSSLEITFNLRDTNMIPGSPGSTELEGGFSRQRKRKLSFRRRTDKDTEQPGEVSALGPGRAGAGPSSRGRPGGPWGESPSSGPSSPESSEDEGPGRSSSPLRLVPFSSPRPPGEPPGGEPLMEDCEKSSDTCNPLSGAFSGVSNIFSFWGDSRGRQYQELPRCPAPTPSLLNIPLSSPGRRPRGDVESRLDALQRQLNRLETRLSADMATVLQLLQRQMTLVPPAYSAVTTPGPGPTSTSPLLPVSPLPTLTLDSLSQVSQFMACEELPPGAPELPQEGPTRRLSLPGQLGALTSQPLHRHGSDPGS

[32] = target: Histamine H4 receptor (Rattus norvegicus, UniProt Q91ZY1); assay: Antagonist activity at rat histamine H4 receptor expressed in SK-N-MC cells assessed as reduction of histamine-induced inhibition of cAMP-mediated beta-galactosidase reporter gene activity treated 10 mins prior to histamine challenge by microplate reader analysis; format: functional, cell-based; settings: read-out: pA2 (converted)
Chain of Histamine H4 receptor (Rattus norvegicus, UniProt Q91ZY1) (Q91ZY1 whole entry): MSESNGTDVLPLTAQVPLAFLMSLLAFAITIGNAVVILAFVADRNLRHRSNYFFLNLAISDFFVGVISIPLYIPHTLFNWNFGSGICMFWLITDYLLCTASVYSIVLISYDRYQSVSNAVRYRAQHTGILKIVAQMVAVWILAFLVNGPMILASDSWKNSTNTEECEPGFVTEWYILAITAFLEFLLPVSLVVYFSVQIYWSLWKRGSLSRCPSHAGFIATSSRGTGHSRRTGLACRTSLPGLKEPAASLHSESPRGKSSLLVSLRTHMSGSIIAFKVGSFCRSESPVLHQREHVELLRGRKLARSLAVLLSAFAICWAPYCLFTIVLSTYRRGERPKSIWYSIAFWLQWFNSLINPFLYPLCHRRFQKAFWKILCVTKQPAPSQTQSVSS

[33] = Tmax in Balb/c mouse at 5 mg/kg, po; format: ADME, organism-based; parameters: dose 5 mg/kg, route oral; settings: in vivo
[34] = Half life in mouse kidney at 5 mg/kg, po administered as single dose by LC-MS/MS analysis; format: ADME, organism-based; parameters: dose 5 mg/kg, route oral; method in brief: as §1
[35] = Tmax in Sprague-Dawley rat at 10 mg/kg, po; format: ADME, organism-based; parameters: dose 10 mg/kg, route oral; settings: in vivo
[36] = test system: Salmonella typhimurium; assay: Genotoxicity in Salmonella typhimurium by Ames test; format: toxicity, organism-based; settings: salmonella enterica subsp. enterica serovar typhimurium
[37] = Volume of distribution at steady state in beagle dog at 2 mg/kg, iv; format: ADME, organism-based, Canis lupus familiaris; parameters: dose 2 mg/kg, route intravenous; settings: in vivo, read-out: Vdss
[38] = Toxicity in rabbit purkinje fibers; format: tissue-based, Oryctolagus cuniculus, Purkinje fiber; settings: ex_vivo
[39] = AUC in rat at 2 mg/kg, iv; format: ADME, organism-based; parameters: dose 2 mg/kg, route intravenous; settings: plasma
[40] = Cmax in Balb/c mouse at 20 mg/kg, po; format: ADME, organism-based; parameters: dose 20 mg/kg, route oral; settings: in vivo
[41] = AUC in Sprague-Dawley rat at 500 mg/kg, po; format: ADME, organism-based; parameters: dose 500 mg/kg, route oral; settings: plasma
[42] = Tmax in Sprague-Dawley rat at 500 mg/kg, po; format: ADME, organism-based; parameters: dose 500 mg/kg, route oral; settings: in vivo
[43] = Oral bioavailability in beagle dog at 10 mg/kg; format: ADME, organism-based, Canis lupus familiaris; settings: in vivo
[44] = target: Cytochrome P450 3A4 (Homo sapiens, UniProt P08684); assay: Inhibition of CYP3A4 (unknown origin) at 50 to 100 uM; format: ADME
Chain of Cytochrome P450 3A4 (P08684 whole entry): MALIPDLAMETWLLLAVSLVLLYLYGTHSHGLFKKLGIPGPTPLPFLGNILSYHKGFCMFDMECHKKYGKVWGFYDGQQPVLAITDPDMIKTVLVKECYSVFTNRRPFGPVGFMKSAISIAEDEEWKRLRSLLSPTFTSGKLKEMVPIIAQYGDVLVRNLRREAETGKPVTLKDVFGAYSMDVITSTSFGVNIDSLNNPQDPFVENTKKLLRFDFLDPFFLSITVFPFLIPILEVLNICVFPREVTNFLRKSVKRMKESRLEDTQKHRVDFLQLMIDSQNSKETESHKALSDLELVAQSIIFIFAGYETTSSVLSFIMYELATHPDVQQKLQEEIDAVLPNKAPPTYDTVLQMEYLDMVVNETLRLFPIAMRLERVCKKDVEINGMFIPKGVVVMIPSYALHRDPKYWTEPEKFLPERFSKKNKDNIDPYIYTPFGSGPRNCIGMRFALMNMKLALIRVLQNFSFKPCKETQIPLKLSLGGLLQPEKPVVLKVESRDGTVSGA

[45] = Half life in Sprague-Dawley rat at 10 mg/kg, po; format: ADME, organism-based; parameters: dose 10 mg/kg, route oral; settings: in vivo
[46] = Ratio of drug level in kidney to plasma in mouse at 5 mg/kg, po administered as single dose […] by LC-MS/MS analysis; format: ADME, organism-based; parameters: dose 5 mg/kg, route oral
[47] = AUC in beagle dog at 10 mg/kg, po; format: ADME, organism-based, Canis lupus familiaris; parameters: dose 10 mg/kg, route oral; settings: plasma
[48] = AUC in Sprague-Dawley rat at 50 mg/kg, po; format: ADME, organism-based; parameters: dose 50 mg/kg, route oral; settings: plasma
[49] = Permeability from apical to basolateral side in human Caco cells; format: ADME, cell-based; settings: Caco-2, read-out: permeability

half-life [1]: 7.5 h | AUC [2]: 3.27 µM·h | C0 [3]: 4220 nM | half-life [4]: 42.5 h | half-life [5]: > 2 h | AUC [6]: 24.6 µM·h | EC50 [7]: > 10000 nM | Tmax [8]: 2 h | clearance [9]: 40 mL/min/kg | AUC [10]: 2.43 µM·h | half-life [12]: > 3 h | Ki [13]: 12.5 nM | Kb [14]: 12.6 nM | clearance [15]: 91.7 mL/min/kg | half-life [16]: 1.02 h | Ki [17]: 1040 nM | C0 [19]: 1100 nM | AUC [20]: 1.4 µM·h | half-life [21]: 6.8 h | half-life [22]: 11.2 h | bioavailability [23]: 51% | pA2 [24]: 7.5 | fraction unbound [25]: 0.81 | half-life [26]: 7.8 h | half-life [27]: > 2 h | Cmax [28]: 1250 nM | bioavailability [29]: 35% | half-life [30]: 22.3 h | Kb [32]: 63.1 nM | Tmax [33]: 2 h | half-life [34]: 20.5 h | Tmax [35]: 2 h | Vd [37]: 19.9 L/kg | AUC [39]: 1.4 µM·h | Cmax [40]: 5030 nM | AUC [41]: 184 µM·h | Tmax [42]: 8 h | bioavailability [43]: 95% | inhibition (INH) [44]: Not Active | half-life [45]: 5.7 h | Kp [46]: 23.2 | AUC [47]: 31.6 µM·h | AUC [48]: 13.4 µM·h | Papp A→B [49]: 23 ×10⁻⁶ cm/s
Structure (SMILES): CC(C)c1cc(N2CC[C@@H](N)C2)nc(N)n1 [JNJ-39758979]
inhibition [11]: Active | inhibition [18]: Dose-dependent effect | inhibition (INH) [31]: Not Active | Activity [36]: Non-toxic | Activity [38]: Non-toxic
